Compound activity: PubChem, several laboratories
Shown are actives, neighbours in structure and some others; about 2.3% of the full set was active somewhere.
TbHK1 inh: Trypanosoma brucei hexokinase 1 inhibitors, primary screen, biochemical, G6PDH-coupled NADH absorbance, MLSCN library. recombinant TbHK1, G6PDH-coupled NADH A340. inhibition, % at 10 µM. hit rate 0.11% among 220,000. hexokinase 1 [Trypanosoma brucei];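 active = inhibition of 50% or more in the single-dose primary screen; inactive = inhibition below 50%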
NPY1 pot ag: NPY-Y1 receptor potentiators or agonists, primary screen, cell-based | Neuropeptide Y receptor type 1 (Homo sapiens), P25929 | NPY-Y1 expressing cells, potentiator/agonist activation | activation, % at 3.6 µM | hit rate 0.37% among 220,000 | AID 1304, 2008; in the data active = activation above about 33%, passing the limit was not always enough;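 note: cells stimulated with NPY at EC10 then isoproterenol at EC100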
Target sequence (P25929 whole entry, looked up): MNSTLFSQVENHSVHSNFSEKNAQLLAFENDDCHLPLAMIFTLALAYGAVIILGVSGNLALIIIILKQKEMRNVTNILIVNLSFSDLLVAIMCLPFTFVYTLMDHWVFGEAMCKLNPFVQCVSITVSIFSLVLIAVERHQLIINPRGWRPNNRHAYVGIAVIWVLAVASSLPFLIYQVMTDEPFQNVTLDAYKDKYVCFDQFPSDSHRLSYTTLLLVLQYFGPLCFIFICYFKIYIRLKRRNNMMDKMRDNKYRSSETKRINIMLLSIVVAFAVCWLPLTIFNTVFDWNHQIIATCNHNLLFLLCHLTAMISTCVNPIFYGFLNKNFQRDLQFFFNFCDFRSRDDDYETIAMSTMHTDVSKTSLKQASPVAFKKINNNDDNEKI
NPY-Y2 PAM-ag: NPY-Y2 potentiators or agonists, primary screen, cell-based | Neuropeptide Y receptor type 2 (Homo sapiens), P49146 | cells expressing NPY-Y2, potentiator/agonist read-out | activation, % at 3.6 µM | hit rate 0.45% among 220,000; in the data active = activation above about 27%;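 note: cells stimulated with NPY near EC25 plus isoproterenol at EC100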
NPY-Y2 antag: NPY-Y2 receptor antagonists, primary screen, cell-based; Neuropeptide Y receptor type 2 (Homo sapiens), P49146; NPY-Y2 expressing cells, antagonist mode; inhibition, % at 2.7 µM; hit rate 0.99% among 140,000; AID 793, 2007; in the data active = inhibition above about 17%
m-calpain inh: inhibitors of pig calpain II, primary screen, biochemical, fluorogenic peptide substrate, 1536-well. purified calpain II, 30 min. inhibition, % at 16 µM. hit rate 0.37% among 220,000. AID 1236, 2008;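 active = inhibition above about 50%, limit read from the data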
NPY-Y1 antag: NPY-Y1 receptor antagonists, primary screen, cell-based | Neuropeptide Y receptor type 1 (Homo sapiens), P25929 | HEK293-CNG Y1 cells, membrane potential fluorescence; NPY at EC95, then isoproterenol | inhibition, % at 3.6 µM | hit rate 1% among 200,000 | AID 1040, 2008;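 active = inhibition above the campaign mean inhibition of all tested compounds plus 3 SD, cut at about 20% in these data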
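Material: HEK293 cells co-expressing NPY Y1 receptor and cyclic-nucleotide gated channel. Timing: compound incubation 1 h at room temperature, readout 45 min post-stimulation. Signal: fluorescence, membrane potential probe.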
Each line names hits and unclear results; the compound was inactive in the other large screens.

CCCOc1ccc(C(=O)O/N=C(\CC)c2ccc(C)cc2)cc1	none
O=C(CSc1nc(-c2ccc(F)cc2)nc2c1Cc1ccccc1O2)Nc1cccc(C(=O)O)c1	m-calpain inh 59 (no result: NPY-Y2 antag)
CCOc1cc(C2NC(=O)NC(c3ccccc3)=C2C(=O)c2ccccc2)c(Br)cc1OCC(=O)O (configuration not stated)	none (no result: NPY-Y2 antag)
CC1=C(C(=O)OCC(C)C)C(c2ccsc2)NC(=O)N1 (configuration not stated)	none
COc1ccc(Nc2ncnc3scc(-c4ccc(OC)cc4)c23)cc1	NPY-Y2 antag 31.8, NPY-Y1 antag 20.7
CN(C)c1ccc(/C=C/c2ccc3ccccc3[n+]2C)cc1	m-calpain inh 57.4
CCN(CC)C(=O)CSc1nc(N)c(C#N)c(-c2cccs2)c1C#N	none
O=C(NN1C(=O)/C(=C/C=C/c2ccco2)SC1=S)c1ccccc1O	TbHK1 inh 63 (no result: NPY-Y2 antag, NPY-Y1 antag)
CN1CCCC(CC2Oc3ccccc3Sc3ccccc32)C1 (configuration not stated)	none
C/C(=N\Nc1nc2ccccc2[nH]1)c1ccc2c(c1)OCCO2	none (no result: NPY-Y2 antag)
COCCCNCC(O)COc1cccc2[nH]c(C)cc12 (configuration not stated)	NPY1 pot ag 107.5, NPY-Y2 PAM-ag 101.3 (no result: NPY-Y2 antag)
CCCc1cc(-c2n[nH]c(=S)n2CC(C)C)cs1	m-calpain inh 50
O=C(CCCOc1ccccc1)N1CCN(c2ccccc2)CC1	none
COc1ccc(OC)c(CNC(=O)Cc2c(C(=O)O)[nH]c3ccccc23)c1	NPY1 pot ag 64
c1ccc2c(c1)OC(CCCN1CCCCC1)c1ccccc1S2 (configuration not stated)	NPY-Y2 antag 17.4, NPY-Y1 antag 40.3
N=C1C(c2nc3ccccc3s2)=C(O)CN1c1ccccc1	none (no result: NPY-Y2 antag)
CCN(CC)CCCNC1=C(Cl)C(=O)c2ccccc2C1=O	m-calpain inh 51.4 (no result: NPY-Y2 antag)
O=C(c1ccc2c(c1)OCO2)C1CCCN(Cc2cc(F)ccc2-n2cccn2)C1 (configuration not stated)	none (no result: NPY-Y2 antag)
Cc1ccc(N(C(=O)c2ccccn2)C2(C(=O)NC3CCCC3)CCCCC2)cc1	none
O=C(O)c1cccc(-c2ccc(/C=N/n3cnc4sc5c(c4c3=O)CCCC5)o2)c1	none (no result: NPY-Y2 antag, NPY-Y1 antag)
CS(=O)(=O)N1CCN(c2ccccc2NC(=O)Cc2ccccc2)CC1	none
Cc1ccccc1C(=O)c1c[nH]c(C(=O)N=CN(C)C)c1	none (no result: NPY-Y2 antag)
O=C(Cc1cccs1)N(Cc1ccco1)C1(C(=O)NC2CCCC2)CCCCC1	NPY-Y2 antag 25.8, NPY-Y1 antag 61.4
Cn1c(NCc2ccccc2)nc2c1c(=O)n(Cc1ccc(Br)cc1)c(=O)n2C	m-calpain inh 78
CCOC(=O)N1CCN(C(=O)c2ccc(NS(C)(=O)=O)cc2)CC1	m-calpain inh 50
CCOC(=O)C1=C(C)NC(=O)NC1c1ccsc1 (configuration not stated)	NPY1 pot ag 111, NPY-Y2 PAM-ag 40
CCOc1ccc(OCc2ccc(C(=O)N3CCCC(C)C3)cc2)cc1 (configuration not stated)	m-calpain inh 70.7 (no result: NPY-Y2 antag)
Cc1[nH]c2ccccc2c1C(=O)CSc1ccc(Cl)cc1	none (no result: NPY-Y2 antag)
COc1ccc(NC(=O)/C(Cl)=C(/Cl)S(=O)Cc2ccccc2Cl)cn1 (configuration not stated)	none (no result: NPY-Y2 antag)
CCN(CC1COc2ccccc2O1)C(=S)Nc1ccccc1 (configuration not stated)	NPY1 pot ag 46.0
CSc1ccccc1NC(=O)COc1ccccc1C	m-calpain inh 69.0 (no result: NPY-Y2 antag)
CN(C)c1ccnc(NCc2ccccc2)c1C#N	none
O=C(Nc1ccccc1N1CCCCC1)c1ccccc1F	none
COc1ccc(Nc2nc3c(C)cccc3cc2C#N)c(OC)c1	none
COc1ccc(-n2nc(C(=O)N3CCN(Cc4ccc5c(c4)OCO5)CC3)c3ccccc3c2=O)cc1	none
CC1=CC(C)(C)N(C(=O)c2ccccc2)c2ccc(C)cc21	none
